# In ChEMBL document CHEMBL4765302, “Design, synthesis and biological evaluation of novel histone deacetylase1/2 (HDAC1/2) and cyclin-dependent Kinase2 (CDK2) dual inhibitors against malignant cancer” (Eur J Med Chem, 2020):
# Active and inactive are the calls of the source. No cut-off for these calls is given here.
# Tests used:
# HCT-116 [1] = test: Antiproliferative activity against human HCT-116 cells assessed as reduction in cell growth at 8 uM incubated for 72 hrs by CCK-8 assay relative to control; format: functional
# NCI-H460 [2] = test: Antiproliferative activity against human H460 cells assessed as reduction in cell growth at 2 uM incubated for 72 hrs by CCK-8 assay relative to control; format: functional
# Histone deacetylase 1 = Histone deacetylase 1 (Homo sapiens, UniProt Q13547); test: Potency index, ratio of IC50 of CS055 to IC50 of compound for inhibition of recombinant human HDAC1 using […] as substrate incubated for 10 mins followed by substrate addition and measured after 30 mins by fluorescence based assay
# NCI-H460 [3] = test: Antimigratory activity against human NCI-H460 cells assessed as inhibition of migration at 0.5 uM incubated for 48 hrs by microscopic based wound healing test; format: functional, cell-based
# Outline: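 Scratch (wound-healing) migration assay in A375 and H460 cells seeded in 12-well plates. Cells exposed to compound, CS055, roscovitine or DMSO blank for 48 h. At least two independent experiments.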
# HCT-116 [4] = test: Induction of cell cycle arrest in human HCT-116 cells assessed as reduction in G0/G1 phase at 0.5 to 2 uM incubated for 24 hrs by PI staining based flow cytometry; format: functional; conditions: dose 0.5-2 µM
# Outline: (§1)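 Treatment at 2, 1 and 0.5 μM for 24 h, alongside CS055 and roscovitine, against a DMSO (0.1 %) blank. Cells then stained with propidium iodide and analyzed by flow cytometry.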
# NCI-H460 [5] = test: Induction of cell cycle arrest in human NCI-H460 cells assessed as reduction in G0/G1 phase at 0.5 to 2 uM incubated for 24 hrs by PI staining based flow cytometry; format: functional; conditions: dose 0.5-2 µM; outline: as §1
# A-375 = test: Induction of apoptosis in human A-375 cells assessed as viable cells at 1 uM incubated for 48 hrs by annexin V-FITC and PI staining based flow cytometry (reference value: 96.3 %); format: functional; conditions: read-out: Activity
# HCT-116 [6] = test: Induction of apoptosis in human HCT-116 cells assessed as early apoptotic cells at 2 uM incubated for 48 hrs by annexin V-FITC and PI staining based flow cytometry (reference value: 4.14 %); format: functional
# HCT-116 [7] = test: Induction of apoptosis in human HCT-116 cells assessed as late apoptotic cells at 1 uM incubated for 48 hrs by annexin V-FITC and PI staining based flow cytometry (reference value: 1.88 %); format: functional
# NCI-H460 [8] = test: Induction of apoptosis in human NCI-H460 cells assessed as late apoptotic cells at 0.5 uM incubated for 48 hrs by annexin V-FITC and PI staining based flow cytometry (reference value: 6.11 %); format: functional
# HeLa = test: Induction of apoptosis in human HeLa cells assessed as late apoptotic cells at 2 uM incubated for 48 hrs by annexin V-FITC and PI staining based flow cytometry (reference value: 0.870 %); format: functional
# [9] = target: Cyclin-dependent kinase 2 (Homo sapiens) (UniProt P24941); test: Inhibition of CDK2 in human A-375 cells at 1 uM incubated for 12 hrs by DAPI and immunofluorescence staining based confocal microscopic analysis; format: cell-based
# [10] = AUC (0 to t) in ICR mouse at 4 mg/kg, iv measured upto 24 hrs by LC-MS/MS analysis; format: ADME, organism-based; parameters: route intravenous, dose 4 mg/kg, time <=24; conditions: in vivo
# Outline: (§2)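 Male ICR mice (N=9). Single dose, either 4 mg/kg intravenous or 20 mg/kg intraperitoneal. Parameters derived: T1/2, Tmax, Cmax, AUC0-t, MRT0-t and CL, with F for the intraperitoneal arm.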
# [11] = Clearance in ICR mouse at 4 mg/kg, iv measured upto 24 hrs by LC-MS/MS analysis; format: ADME, organism-based; conditions: in vivo; outline: as §2
# NCI-H460 [12] = test: Induction of apoptosis in human H460 cells assessed as apoptosis rate at 2 uM incubated for 48 hrs by annexin V-FITC and PI staining based flow cytometry relative to control; format: functional
# [13] = AUC (0 to t) in ICR mouse at 20 mg/kg, ip measured upto 24 hrs by LC-MS/MS analysis; conditions: in vivo
# Sequence of Histone deacetylase 1 (Q13547 whole entry): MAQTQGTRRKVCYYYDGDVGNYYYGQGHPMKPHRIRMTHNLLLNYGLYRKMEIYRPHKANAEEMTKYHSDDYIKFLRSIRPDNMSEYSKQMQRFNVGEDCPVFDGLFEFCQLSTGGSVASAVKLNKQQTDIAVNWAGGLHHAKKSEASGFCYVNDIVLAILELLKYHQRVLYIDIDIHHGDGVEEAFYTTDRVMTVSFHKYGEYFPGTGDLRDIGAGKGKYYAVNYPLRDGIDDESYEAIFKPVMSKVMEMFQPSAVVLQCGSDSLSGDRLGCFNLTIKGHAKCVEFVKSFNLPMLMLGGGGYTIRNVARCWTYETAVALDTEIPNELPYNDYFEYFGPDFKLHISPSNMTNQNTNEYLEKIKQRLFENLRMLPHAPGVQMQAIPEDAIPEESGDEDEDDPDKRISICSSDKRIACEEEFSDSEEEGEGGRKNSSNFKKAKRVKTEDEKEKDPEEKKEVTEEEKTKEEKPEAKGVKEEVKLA
smiles,measurement,setting,value
Cc1ccc(Nc2nc(Cl)nc3c2ncn3Cc2ccc(C(=O)Nc3ccccc3N)cc2)cc1,inhibition at 8 µM,HCT-116 [1],81.5%
same,inhibition at 2 µM,NCI-H460 [2],67.3%
same,Ratio IC50,Histone deacetylase 1,3
same,inhibition,NCI-H460 [3],Active
same,Activity,HCT-116 [4],Active
same,Activity,NCI-H460 [5],Active
same,viability at 1 µM,A-375,8.06%
same,Activity,HCT-116 [6],76.2%
same,Activity,HCT-116 [7],14%
same,Activity,NCI-H460 [8],4.31%
same,Activity,HeLa,14.1%
same,inhibition,[9],Active
same,AUC(0-t) at 24 h,[10],2850 ng·h/mL
same,clearance,[11],23.3 mL/min/kg
same,Activity,NCI-H460 [12],59.1%
same,AUC(0-t) at 24 h,[13],7240 ng·h/mL
